In article PMC6299426 (Theranostics, 2018):
Like-named read-outs stand apart in the source and are kept apart here. Marks after values point to notes of the source that are not given here. Values belong to the compound of their own block, whether it stands above or below them.

What was measured:
[1] = Identification of albiflorin metabolites in vivo; parameters: species or system ICR mice; settings: after albiflorin administration
Summary of the method: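 Fecal metabolites were profiled by LC/MSn-IT-TOF. Feces were extracted with methanol (1/10, g/mL) by ultrasound for 30 min and centrifuged 10 min at 21100 ×g; 20 μL of supernatant was injected. Separation used a C18 column (250 × 4.6 mm, 5 μm) with a water/0.5% formic acid–methanol gradient at 0.8 mL/min over 45 min. Brain was sampled 2 h after oral dosing at 14 mg/kg, with analytes quantified by HPLC-MS/MS.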

[2] = tested on: D-amino acid oxidase (DAAO); assay: D-serine oxidation by pure DAAO in vitro; format: biochemical; settings: 89 μM, 15 min at 37 °C; control 13%
[3] = tested on: carboxylesterase of the gut microbiota; format: biochemical, SD rats; settings: without inhibitor 100%
Summary of the method: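 Carboxylesterase inhibitor BNPP (0.3, 0.9 or 3 mM) was added together with test compound (final 1 mg/mL) to pre-incubated pooled SD rat colon-content cultures. Incubation was anaerobic (N2) at 37 °C. Conversion was followed by C18 LC/MSn-IT-TOF.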

[4] = tested on: reserpine-induced acute depression model mice; assay: Tail suspension test in reserpine-induced acute depression model; format: in vivo, ICR mice; settings: model group 140.6 ± 13.6 s
[5] = tested on: reserpine-induced acute depression model mice; assay: Degree of ptosis in reserpine-induced acute depression model; format: in vivo, ICR mice; settings: 7 days, 1 h after reserpine, scale 0-4, model 2.7
[6] = tested on: reserpine-induced acute depression model mice; assay: Body temperature in reserpine-induced acute depression model; format: in vivo, ICR mice; settings: 7 days, 4 h after reserpine, model 34.55±0.25
[7] = tested on: reserpine-induced acute depression model mice; assay: Out-circle rate in reserpine-induced acute depression model; format: in vivo, ICR mice; settings: 7 days, in 15 s, model 20.0
[8] = tested on: chronic stress-induced depression model rats; assay: Sugar preference test in chronic stress-induced depression model; format: in vivo, SD rats; settings: 14 mg/kg orally, 14 days
Summary of the method: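 SD rats were exposed to multiple alternating stressors for 8 weeks; there were 6 groups of 10, including an unstressed control. Treatment lasted 14 days, and PGF rats stayed on antibiotics throughout. Sugar preference was tested on days 0 and 14. Data are mean ± standard deviation, analysed by two-way ANOVA and t-test.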

[9] = target: D-amino acid oxidase (DAAO) (Mus musculus, UniProt P18894); assay: DAAO activity in mouse brain homogenate; format: biochemical, ICR mice; settings: 5 and 10 μg/mL, 30 min at 37 °C
Sequence of D-amino acid oxidase (DAAO) (Mus musculus, UniProt P18894) (P18894 whole entry): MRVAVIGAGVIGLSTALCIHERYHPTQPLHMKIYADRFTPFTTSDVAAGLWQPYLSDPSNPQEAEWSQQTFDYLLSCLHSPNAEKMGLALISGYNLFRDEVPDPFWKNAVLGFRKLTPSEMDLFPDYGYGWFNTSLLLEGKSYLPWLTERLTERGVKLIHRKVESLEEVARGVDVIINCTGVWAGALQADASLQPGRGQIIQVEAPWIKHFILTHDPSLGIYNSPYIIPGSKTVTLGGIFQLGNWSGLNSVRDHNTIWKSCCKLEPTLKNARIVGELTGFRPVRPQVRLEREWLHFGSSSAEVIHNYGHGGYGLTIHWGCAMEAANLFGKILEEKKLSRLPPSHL
Summary of the method: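 Brains from ten ICR mice, killed by cervical dislocation, were rinsed in saline, blotted, weighed and homogenized in 2 volumes (v/w) saline. Test compounds at final 5 or 10 μg/mL were added and incubated 30 min at 37 °C. DAAO activity was measured by ELISA kit.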

Where the metabolite was detected in mice [1]: only detected in the feces
Compound: glucuronic acid-conjugated albiflorin [M3]

D-serine in DAAO system (%) [2]: 38%
Compound: Cc1cc(C(=O)O)n[nH]1 [AS057278, reference compound]

Compound: O=[N+]([O-])c1ccc(OP(=O)(O)Oc2ccc([N+](=O)[O-])cc2)cc1 [BNPP, bis-p-nitrophenyl phosphate]
Albiflorin conversion rate in presence of inhibitor ([3]; BNPP 0.3 mM): 82.7%
Albiflorin conversion rate in presence of inhibitor ([3]; BNPP 0.9 mM): 51.5%
Albiflorin conversion rate in presence of inhibitor ([3]; BNPP 3 mM): 11.3%

Where the metabolite was detected in mice [1]: only detected in the feces
Compound: dihydroxylalbiflorin [M2]

Compound: CNCCC(Oc1ccc(C(F)(F)F)cc1)c1ccccc1 (stereo not shown) [fluoxetine, reference compound]
Immobility time in tail suspension test ([4]; 10 mg/kg for 7 days): 76.0 ± 17.8 s
Mean score of ptosis ([5]; 10 mg/kg): 1.4 ^*
Body temperature ([6]; 10 mg/kg): 35.31±0.26 ºC
Rate of out-circle ([7]; 10 mg/kg): 60.0%

Where the metabolite was detected in mice [1]: only detected in the feces
Compound: hydroxylalbiflorin [M1]

D-serine in DAAO system (%) [2]: 32%
Activity of DAAO in brain homogenate [9]: significantly inhibit
Where the metabolite was detected in mice [1]: detected in plasma, feces and brain
Compound: O=C(O)c1ccccc1 [benzoic acid, Benzoic acid]
Sugar preference values vs depression group [8]: significantly higher
Immobility time in tail suspension test ([4]; 14 mg/kg for 7 days): 99.5 ± 10.1 s
Mean score of ptosis ([5]; 14 mg/kg): 1.7 ^*
Body temperature ([6]; 14 mg/kg): 35.23±0.40 ºC
Rate of out-circle ([7]; 14 mg/kg): 70.0 ^* %
